“And” between values parts separate entries of the source, which are not always exact repeats. Identical values can stand only once.
Assays:
Type in all cases: toxicity, cell-based
U2OS [1] = assay: Multiplex assay against U2OS; conditions: human, 10 µM, compound concentration 10 uM
Outline: (§1)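 Cells stained live at seeding with Hoechst33342, BioTracker Green Microtubule Cytoskeleton Dye, MitoTracker Red and Annexin V Alexa Fluor 680 were imaged on a CQ1 microscope at 37°C and 5% CO2 after compound addition. Their classification by CellPathfinder machine-learning gating ran from Hoechst high-intensity objects versus normal cells, to healthy, pyknosed or fragmented nuclei among normal cells, to mitotic or apoptotic among pyknosed cells. Tubulin, mitochondrial-mass and membrane-permeability phenotypes are per cents of healthy-nucleus cells.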

Fibroblast [2] = assay: Incucyte cell viability with human fibroblast; conditions: 10 µM, compound concentration 10 uM; further: filed as whole numbers so only -1 and 0 and 1 occur
Fibroblast [3] = assay: Multiplex assay against human fibroblast; conditions: 10 µM, compound concentration 10 uM; outline: as §1
U2OS [4] = assay: Incucyte cell viability with U2OS; conditions: human, 10 µM, compound concentration 10 uM; further: filed as whole numbers so only -1 and 0 and 1 occur
HEK-293T [5] = assay: Multiplex assay against HEK293T; conditions: human, 10 µM, compound concentration 10 uM; outline: as §1;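 on Population Tubulin-Different-Phenotype (%): share of the cells with healthy nuclei that show this phenotype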
HEK-293T [6] = assay: Incucyte cell viability with HEK293T; conditions: human, 10 µM, compound concentration 10 uM; further: filed as whole numbers so only -1 and 0 and 1 occur
[7] = 0 h, replicate number 1, timepoint 0 hours
[8] = 12 h, replicate number 1, timepoint 12 hours
[9] = 18 h, replicate number 1, timepoint 18 hours
[10] = 24 h, replicate number 1, timepoint 24 hours
[11] = 0 h, replicate number 2, timepoint 0 hours

Cn1nc(C(=O)NCc2ccc(C(=O)O)cc2)cc1-c1ccc2[nH]ccc2c1 [BI 4395]
Population Apoptotic (%) (U2OS [1]; 12 h, replicate 1): 42%
Population Fragmented Nuclei (%) (U2OS [1]; 12 h, replicate 1): 4%
Population Healthy Nuclei (%) (U2OS [1]; 12 h, replicate 1): 87% and 92%
Population Hoechst High Intensity Objects (%) (U2OS [1]; 12 h, replicate 1): 2% and 3%
Population Membrane Permeable-Phenotype (%) (U2OS [1]; 12 h, replicate 1): 9% and 4%
Population Mitochondria Different-Phenotype (%) (U2OS [1]; 12 h, replicate 1): 17%
Population Mitotic Cells (%) (U2OS [1]; 12 h, replicate 1): 57%
Population Normal (%) (U2OS [1]; 12 h, replicate 1): 97% and 96%
Population Pyknosed Nuclei (%) (U2OS [1]; 12 h, replicate 1): 8%
Population Tubulin-Different-Phenotype (%) (U2OS [1]; 12 h, replicate 1): 21% and 16%
Total Cell Count (U2OS [1]; 12 h, replicate 1): 177 and 225
Population Fragmented Nuclei (%) (U2OS [1]; 12 h, replicate 2): 9% and 7%
Population Healthy Nuclei (%) (U2OS [1]; 12 h, replicate 2): 89%
Population Hoechst High Intensity Objects (%) (U2OS [1]; 12 h, replicate 2): 11%
Population Membrane Permeable-Phenotype (%) (U2OS [1]; 12 h, replicate 2): 8%
Population Mitochondria Different-Phenotype (%) (U2OS [1]; 12 h, replicate 2): 35% and 23%
Population Mitotic Cells (%) (U2OS [1]; 12 h, replicate 2): 50% and 100%
Population Normal (%) (U2OS [1]; 12 h, replicate 2): 88%
Population Pyknosed Nuclei (%) (U2OS [1]; 12 h, replicate 2): 2% and 3%
Population Tubulin-Different-Phenotype (%) (U2OS [1]; 12 h, replicate 2): 30%
Total Cell Count (U2OS [1]; 12 h, replicate 2): 84 and 159
Population Apoptotic (%) (U2OS [1]; 24 h, replicate 1): 18% and 33%
Population Fragmented Nuclei (%) (U2OS [1]; 24 h, replicate 1): 4% and 1%
Population Healthy Nuclei (%) (U2OS [1]; 24 h, replicate 1): 95%
Population Hoechst High Intensity Objects (%) (U2OS [1]; 24 h, replicate 1): 1%
Population Membrane Permeable-Phenotype (%) (U2OS [1]; 24 h, replicate 1): 6%
Population Mitochondria Different-Phenotype (%) (U2OS [1]; 24 h, replicate 1): 18% and 24%
Population Mitotic Cells (%) (U2OS [1]; 24 h, replicate 1): 81% and 66%
Population Normal (%) (U2OS [1]; 24 h, replicate 1): 98%
Population Pyknosed Nuclei (%) (U2OS [1]; 24 h, replicate 1): 6% and 2%
Population Tubulin-Different-Phenotype (%) (U2OS [1]; 24 h, replicate 1): 20%
Total Cell Count (U2OS [1]; 24 h, replicate 1): 253 and 307
Population Apoptotic (%) (U2OS [1]; 24 h, replicate 2): 40% and 60%
Population Fragmented Nuclei (%) (U2OS [1]; 24 h, replicate 2): 7% and 5%
Population Healthy Nuclei (%) (U2OS [1]; 24 h, replicate 2): 87% and 89%
Population Hoechst High Intensity Objects (%) (U2OS [1]; 24 h, replicate 2): 7% and 6%
Population Membrane Permeable-Phenotype (%) (U2OS [1]; 24 h, replicate 2): 9% and 8%
Population Mitochondria Different-Phenotype (%) (U2OS [1]; 24 h, replicate 2): 15% and 40%
Population Mitotic Cells (%) (U2OS [1]; 24 h, replicate 2): 60% and 40%
Population Normal (%) (U2OS [1]; 24 h, replicate 2): 92% and 93%
Population Pyknosed Nuclei (%) (U2OS [1]; 24 h, replicate 2): 5%
Population Tubulin-Different-Phenotype (%) (U2OS [1]; 24 h, replicate 2): 34% and 29%
Total Cell Count (U2OS [1]; 24 h, replicate 2): 199 and 102
Growth Rate (Fibroblast [2]; [7]): 0
Growth Rate (Fibroblast [2]; 6 h, replicate number 2, timepoint 6 hours): 0
Growth Rate (Fibroblast [2]; [8]): 1
Growth Rate (Fibroblast [2]; [9]): 1
Growth Rate (Fibroblast [2]; [10]): 1
Population Apoptotic (%) (Fibroblast [3]; 12 h, replicate 1): 77% and 69%
Population Fragmented Nuclei (%) (Fibroblast [3]; 12 h, replicate 1): 29% and 28%
Population Healthy Nuclei (%) (Fibroblast [3]; 12 h, replicate 1): 57%
Population Hoechst High Intensity Objects (%) (Fibroblast [3]; 12 h, replicate 1): 12% and 19%
Population Mitochondria Different-Phenotype (%) (Fibroblast [3]; 12 h, replicate 1): 3% and 2%
Population Mitotic Cells (%) (Fibroblast [3]; 12 h, replicate 1): 22% and 30%
Population Normal (%) (Fibroblast [3]; 12 h, replicate 1): 87% and 80%
Population Pyknosed Nuclei (%) (Fibroblast [3]; 12 h, replicate 1): 13% and 14%
Population Tubulin-Different-Phenotype (%) (Fibroblast [3]; 12 h, replicate 1): 9% and 4%
Total Cell Count (Fibroblast [3]; 12 h, replicate 1): 190 and 199
Population Apoptotic (%) (Fibroblast [3]; 12 h, replicate 2): 42% and 100%
Population Fragmented Nuclei (%) (Fibroblast [3]; 12 h, replicate 2): 43% and 54%
Population Healthy Nuclei (%) (Fibroblast [3]; 12 h, replicate 2): 38% and 39%
Population Hoechst High Intensity Objects (%) (Fibroblast [3]; 12 h, replicate 2): 29% and 49%
Population Membrane Permeable-Phenotype (%) (Fibroblast [3]; 12 h, replicate 2): 26% and 9%
Population Mitochondria Different-Phenotype (%) (Fibroblast [3]; 12 h, replicate 2): 13% and 0%
Population Normal (%) (Fibroblast [3]; 12 h, replicate 2): 70% and 50%
Total Cell Count (Fibroblast [3]; 12 h, replicate 2): 55 and 104
Population Apoptotic (%) (Fibroblast [3]; 24 h, replicate 1): 71% and 69%
Population Fragmented Nuclei (%) (Fibroblast [3]; 24 h, replicate 1): 29% and 27%
Population Healthy Nuclei (%) (Fibroblast [3]; 24 h, replicate 1): 58% and 57%
Population Hoechst High Intensity Objects (%) (Fibroblast [3]; 24 h, replicate 1): 12% and 17%
Population Membrane Permeable-Phenotype (%) (Fibroblast [3]; 24 h, replicate 1): 9% and 5%
Population Mitochondria Different-Phenotype (%) (Fibroblast [3]; 24 h, replicate 1): 2% and 0%
Population Mitotic Cells (%) (Fibroblast [3]; 24 h, replicate 1): 28% and 30%
Population Normal (%) (Fibroblast [3]; 24 h, replicate 1): 87% and 82%
Population Pyknosed Nuclei (%) (Fibroblast [3]; 24 h, replicate 1): 14%
Population Tubulin-Different-Phenotype (%) (Fibroblast [3]; 24 h, replicate 1): 7% and 4%
Total Cell Count (Fibroblast [3]; 24 h, replicate 1): 202 and 211
Population Fragmented Nuclei (%) (Fibroblast [3]; 24 h, replicate 2): 75% and 51%
Population Healthy Nuclei (%) (Fibroblast [3]; 24 h, replicate 2): 25% and 37%
Population Hoechst High Intensity Objects (%) (Fibroblast [3]; 24 h, replicate 2): 44% and 38%
Population Membrane Permeable-Phenotype (%) (Fibroblast [3]; 24 h, replicate 2): 15%
Population Mitochondria Different-Phenotype (%) (Fibroblast [3]; 24 h, replicate 2): 15% and 7%
Population Mitotic Cells (%) (Fibroblast [3]; 24 h, replicate 2): 0%
Population Normal (%) (Fibroblast [3]; 24 h, replicate 2): 55% and 61%
Population Pyknosed Nuclei (%) (Fibroblast [3]; 24 h, replicate 2): 0% and 11%
Population Tubulin-Different-Phenotype (%) (Fibroblast [3]; 24 h, replicate 2): 15% and 38%
Total Cell Count (Fibroblast [3]; 24 h, replicate 2): 94 and 57
Growth Rate (U2OS [4]; [11]): 0
Growth Rate (U2OS [4]; 6 h, replicate number 1, timepoint 6 hours): 1
Growth Rate (U2OS [4]; [8]): 1
Growth Rate (U2OS [4]; [9]): 1
Growth Rate (U2OS [4]; [10]): 1
Population Apoptotic (%) (HEK-293T [5]; 12 h, replicate 1): 20% and 23%
Population Fragmented Nuclei (%) (HEK-293T [5]; 12 h, replicate 1): 9% and 10%
Population Healthy Nuclei (%) (HEK-293T [5]; 12 h, replicate 1): 78% and 75%
Population Hoechst High Intensity Objects (%) (HEK-293T [5]; 12 h, replicate 1): 9% and 8%
Population Membrane Permeable-Phenotype (%) (HEK-293T [5]; 12 h, replicate 1): 4% and 2%
Population Mitochondria Different-Phenotype (%) (HEK-293T [5]; 12 h, replicate 1): 2% and 7%
Population Mitotic Cells (%) (HEK-293T [5]; 12 h, replicate 1): 79% and 76%
Population Normal (%) (HEK-293T [5]; 12 h, replicate 1): 90% and 91%
Population Pyknosed Nuclei (%) (HEK-293T [5]; 12 h, replicate 1): 12% and 14%
Population Tubulin-Different-Phenotype (%) (HEK-293T [5]; 12 h, replicate 1): 2% and 3%
Total Cell Count (HEK-293T [5]; 12 h, replicate 1): 895 and 750
Population Apoptotic (%) (HEK-293T [5]; 12 h, replicate 2): 5% and 6%
Population Healthy Nuclei (%) (HEK-293T [5]; 12 h, replicate 2): 84%
Population Hoechst High Intensity Objects (%) (HEK-293T [5]; 12 h, replicate 2): 1%
Population Membrane Permeable-Phenotype (%) (HEK-293T [5]; 12 h, replicate 2): 1%
Population Mitochondria Different-Phenotype (%) (HEK-293T [5]; 12 h, replicate 2): 4%
Population Mitotic Cells (%) (HEK-293T [5]; 12 h, replicate 2): 94% and 93%
Population Normal (%) (HEK-293T [5]; 12 h, replicate 2): 98%
Population Pyknosed Nuclei (%) (HEK-293T [5]; 12 h, replicate 2): 5% and 4%
Population Tubulin-Different-Phenotype (%) (HEK-293T [5]; 12 h, replicate 2): 4%
Total Cell Count (HEK-293T [5]; 12 h, replicate 2): 1558 and 1918
Population Apoptotic (%) (HEK-293T [5]; 24 h, replicate 1): 15% and 13%
Population Fragmented Nuclei (%) (HEK-293T [5]; 24 h, replicate 1): 11% and 14%
Population Healthy Nuclei (%) (HEK-293T [5]; 24 h, replicate 1): 81% and 80%
Population Hoechst High Intensity Objects (%) (HEK-293T [5]; 24 h, replicate 1): 6% and 4%
Population Membrane Permeable-Phenotype (%) (HEK-293T [5]; 24 h, replicate 1): 9% and 6%
Population Mitochondria Different-Phenotype (%) (HEK-293T [5]; 24 h, replicate 1): 2% and 4%
Population Mitotic Cells (%) (HEK-293T [5]; 24 h, replicate 1): 84% and 86%
Population Normal (%) (HEK-293T [5]; 24 h, replicate 1): 93% and 95%
Population Pyknosed Nuclei (%) (HEK-293T [5]; 24 h, replicate 1): 6% and 5%
Population Tubulin-Different-Phenotype (%) (HEK-293T [5]; 24 h, replicate 1): 3% and 5%
Total Cell Count (HEK-293T [5]; 24 h, replicate 1): 1152 and 1021
Population Fragmented Nuclei (%) (HEK-293T [5]; 24 h, replicate 2): 26% and 29%
Population Healthy Nuclei (%) (HEK-293T [5]; 24 h, replicate 2): 71% and 68%
Population Hoechst High Intensity Objects (%) (HEK-293T [5]; 24 h, replicate 2): 2% and 3%
Population Membrane Permeable-Phenotype (%) (HEK-293T [5]; 24 h, replicate 2): 4%
Population Mitochondria Different-Phenotype (%) (HEK-293T [5]; 24 h, replicate 2): 1%
Population Mitotic Cells (%) (HEK-293T [5]; 24 h, replicate 2): 98% and 91%
Population Normal (%) (HEK-293T [5]; 24 h, replicate 2): 97% and 96%
Population Pyknosed Nuclei (%) (HEK-293T [5]; 24 h, replicate 2): 2% and 1%
Total Cell Count (HEK-293T [5]; 24 h, replicate 2): 2665 and 3275
Growth Rate (HEK-293T [6]; [7]): 0
Growth Rate (HEK-293T [6]; [11]): 1
Growth Rate (HEK-293T [6]; [8]): 0
Growth Rate (HEK-293T [6]; [9]): 0
Growth Rate (HEK-293T [6]; 18 h, replicate number 2, timepoint 18 hours): 1
Growth Rate (HEK-293T [6]; [10]): 0
